Results from ChEMBL document CHEMBL1649317, “Acquisition of a transposon encoding extended-spectrum beta-lactamase SHV-12 by Pseudomonas aeruginosa isolates during the clinical course of a burn patient” (2010).
Values after ≈ are worked out from the molar mass of the structure shown.

What was measured:
Pseudomonas aeruginosa [1] = assay: Antimicrobial activity against SHV-12 ESBL producing Pseudomonas aeruginosa isolate 2207 isolated from burn patient by broth microdilution method; format: functional
Procedure, shortened: (§1)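 MICs were determined by broth microdilution following the CLSI proposal. For clavulanic acid combinations, clavulanate was held at a fixed concentration. The seven isolates came from a single burn patient over the clinical course. P072204 was taken from sputum; all others were taken from burn sites. Isolates were typed by PCR for blaSHV and IS26.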

Pseudomonas aeruginosa [2] = assay: Antimicrobial activity against SHV-12 ESBL producing Pseudomonas aeruginosa isolate 2205 isolated from burn patient by broth microdilution method; format: functional; procedure, shortened: as §1
Pseudomonas aeruginosa [3] = assay: Antimicrobial activity against SHV-12 ESBL producing Pseudomonas aeruginosa isolate 2206 isolated from burn patient by broth microdilution method; format: functional; procedure, shortened: as §1
Pseudomonas aeruginosa [4] = assay: Antimicrobial activity against SHV-12 ESBL producing Pseudomonas aeruginosa isolate 2201 isolated from burn patient by broth microdilution method; format: functional; procedure, shortened: as §1
Pseudomonas aeruginosa [5] = assay: Antimicrobial activity against SHV-12 ESBL producing Pseudomonas aeruginosa isolate 2203 isolated from burn patient by broth microdilution method; format: functional; procedure, shortened: as §1
Pseudomonas aeruginosa [6] = assay: Antimicrobial activity against SHV-12 ESBL producing Pseudomonas aeruginosa isolate 2204 isolated from burn patient by broth microdilution method; format: functional; procedure, shortened: as §1
Pseudomonas aeruginosa [7] = assay: Antimicrobial activity against SHV-12 ESBL producing Pseudomonas aeruginosa isolate 2202 isolated from burn patient by broth microdilution method; format: functional; procedure, shortened: as §1
Pseudomonas aeruginosa [8] = assay: Antimicrobial activity against SHV-12 ESBL producing Pseudomonas aeruginosa isolate 2207 isolated from burn patient by broth microdilution method in presence of beta-lactamase inhibitor clavulanic acid; format: functional
Pseudomonas aeruginosa [9] = assay: Antimicrobial activity against SHV-12 ESBL non-producing Pseudomonas aeruginosa isolate 2204 isolated from burn patient by broth microdilution method in presence of beta-lactamase inhibitor clavulanic acid
Pseudomonas aeruginosa [10] = assay: Antimicrobial activity against SHV-12 ESBL non-producing Pseudomonas aeruginosa isolate 2203 isolated from burn patient by broth microdilution method in presence of beta-lactamase inhibitor clavulanic acid
Pseudomonas aeruginosa [11] = assay: Antimicrobial activity against SHV-12 ESBL producing Pseudomonas aeruginosa isolate 2206 isolated from burn patient by broth microdilution method in presence of beta-lactamase inhibitor clavulanic acid; format: functional
Pseudomonas aeruginosa [12] = assay: Antimicrobial activity against SHV-12 ESBL producing Pseudomonas aeruginosa isolate 2205 isolated from burn patient by broth microdilution method in presence of beta-lactamase inhibitor clavulanic acid; format: functional
Pseudomonas aeruginosa [13] = assay: Antimicrobial activity against SHV-12 ESBL producing Pseudomonas aeruginosa isolate 2201 isolated from burn patient by broth microdilution method in presence of beta-lactamase inhibitor clavulanic acid; format: functional
Pseudomonas aeruginosa [14] = assay: Antimicrobial activity against SHV-12 ESBL non-producing Pseudomonas aeruginosa isolate 2202 isolated from burn patient by broth microdilution method in presence of beta-lactamase inhibitor clavulanic acid

SMILES	MIC (Pseudomonas aeruginosa [1]) [µg/mL]	MIC (Pseudomonas aeruginosa [2]) [µg/mL]	MIC (Pseudomonas aeruginosa [3]) [µg/mL]	MIC (Pseudomonas aeruginosa [4]) [µg/mL]	MIC (Pseudomonas aeruginosa [5]) [µg/mL]	MIC (Pseudomonas aeruginosa [6]) [µg/mL]	MIC (Pseudomonas aeruginosa [7]) [µg/mL]	MIC (Pseudomonas aeruginosa [8]) [µg/mL]	MIC (Pseudomonas aeruginosa [9]) [µg/mL]	MIC (Pseudomonas aeruginosa [10]) [µg/mL]	MIC (Pseudomonas aeruginosa [11]) [µg/mL]	MIC (Pseudomonas aeruginosa [12]) [µg/mL]	MIC (Pseudomonas aeruginosa [13]) [µg/mL]	MIC (Pseudomonas aeruginosa [14]) [µg/mL]
CO/N=C(\C(=O)N[C@@H]1C(=O)N2C(C(=O)[O-])=C(C[N+]3(C)CCCC3)CS[C@H]12)c1csc(N)n1	512 (≈ 1070 µM)	256 (≈ 533 µM)	512 (≈ 1070 µM)	–	–	–	–	–	–	–	–	–	–	–
NCC[C@H](O)C(=O)N[C@@H]1C[C@H](N)[C@@H](O[C@H]2O[C@H](CN)[C@@H](O)[C@H](O)[C@H]2O)[C@H](O)[C@H]1O[C@H]1O[C@H](CO)[C@@H](O)[C@H](N)[C@H]1O [AMIKACIN]	128 (≈ 219 µM)	128 (≈ 219 µM)	128 (≈ 219 µM)	4 (≈ 6.83 µM)	4 (≈ 6.83 µM)	4 (≈ 6.83 µM)	4 (≈ 6.83 µM)	–	–	–	–	–	–	–
C[C@H]1[C@H](NC(=O)/C(=N\OC(C)(C)C(=O)O)c2csc(N)n2)C(=O)N1S(=O)(=O)O [AZTREONAM]	512 (≈ 1180 µM)	512 (≈ 1180 µM)	512 (≈ 1180 µM)	–	–	–	–	–	–	–	–	–	–	–
CO/N=C(\C(=O)N[C@@H]1C(=O)N2C(C(=O)O)=C(COC(C)=O)CS[C@H]12)c1csc(N)n1 [CEFOTAXIME]	512 (≈ 1120 µM)	512 (≈ 1120 µM)	512 (≈ 1120 µM)	16 (≈ 35.1 µM)	128 (≈ 281 µM)	64 (≈ 141 µM)	256 (≈ 562 µM)	64	64	128	64	64	16	256
CC(C)(O/N=C(\C(=O)N[C@@H]1C(=O)N2C(C(=O)[O-])=C(C[n+]3ccccc3)CS[C@H]12)c1csc(N)n1)C(=O)O [CEFTAZIDIME]	512 (≈ 937 µM)	512 (≈ 937 µM)	512 (≈ 937 µM)	2 (≈ 3.66 µM)	8 (≈ 14.6 µM)	4 (≈ 7.32 µM)	16 (≈ 29.3 µM)	16	4	8	16	16	2	16
CCN1CCN(C(=O)N[C@@H](C(=O)N[C@@H]2C(=O)N3[C@@H]2SC(C)(C)[C@@H]3C(=O)O)c2ccccc2)C(=O)C1=O [PIPERACILLIN]	512 (≈ 989 µM)	256 (≈ 495 µM)	512 (≈ 989 µM)	16 (≈ 30.9 µM)	16 (≈ 30.9 µM)	16 (≈ 30.9 µM)	32 (≈ 61.8 µM)	256	16	16	256	128	16	32
CC1(C)S[C@@H]2[C@H](NC(=O)[C@H](C(=O)O)c3ccsc3)C(=O)N2[C@H]1C(=O)O [TICARCILLIN]	> 512	> 512	> 512	16 (≈ 41.6 µM)	32 (≈ 83.2 µM)	64 (≈ 166 µM)	32 (≈ 83.2 µM)	> 512	64	32	> 512	> 512	16	32
